The source of these data is ChEMBL document CHEMBL2151023, “2-Alkynoic fatty acids inhibit topoisomerase IB from Leishmania donovani” (Bioorg Med Chem Lett, 2012).

Structures are written as SMILES. Active and inactive are the calls of the source. The calls are words filed in the database; no cut-off is given here.

One assay concerns L6. The assay is described as follows: Cytotoxicity against rat L6 cells. In kind it is cell-based.
For assay [1], the target named is T1, DNA topoisomerase type IB small subunit (Leishmania major) (UniProt Q95Z89).
T1 sequence (whole entry): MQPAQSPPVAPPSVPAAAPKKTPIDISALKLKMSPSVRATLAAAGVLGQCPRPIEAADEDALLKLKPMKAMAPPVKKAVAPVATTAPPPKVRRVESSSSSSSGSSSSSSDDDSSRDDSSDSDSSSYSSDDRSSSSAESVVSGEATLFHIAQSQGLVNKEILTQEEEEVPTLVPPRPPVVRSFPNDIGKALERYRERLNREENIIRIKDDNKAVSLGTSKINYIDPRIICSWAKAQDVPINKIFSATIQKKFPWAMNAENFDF
In words: Inhibition of Leishmania donovani topoisomerase 1B-mediated relaxation of supercoiled pSK DNA at 100 uM preincubated for 15 mins by ethidium bromide staining based agarose gel electrophoresis. The procedure, abridged:
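LdTopIB pre-incubated 15 min at 4 °C with 100 µM compound, or with DMSO as control. […] Samples stopped with SDS, digested with proteinase K, phenol-chloroform extracted and resolved on ethidium bromide agarose gel.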

In assay [2] the target is T1, DNA topoisomerase type IB small subunit (Leishmania major). The assay is described as follows: Inhibition of Leishmania donovani topoisomerase 1B-mediated relaxation of supercoiled pSK DNA at 100 uM after 4 mins by ethidium bromide staining based agarose gel electrophoresis. A digest of the protocol: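 Stopped with 1% SDS, then digested 1 h at 37°C with 1 mg/ml proteinase K. Extracted with phenol-chloroform and run on 1% agarose containing 40 µg/ml ethidium bromide.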

A short description of assay [3]: Inhibition of human topoisomerase 1B-mediated relaxation of supercoiled pSK DNA after 30 mins by ethidium bromide staining based agarose gel electrophoresis. The procedure, abridged: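 Plasmid DNA relaxation assay with the enzyme over 30 min at 37 °C, acid at 3.125–100 μM. Reactions stopped with 1% SDS plus proteinase K. Products resolved on agarose and stained with ethidium bromide, scoring supercoiled, nicked and relaxed topoisomer bands.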

Assay [4] can be described thus: Cytotoxicity against BALB/C mouse macrophages. In kind it is cell-based. Particulars: Macrophage.
The test system of the next assay is Leishmania donovani. The assay is described as follows: Antiprotozoal activity against Leishmania donovani axenic amastigotes. Format: functional, organism-based.
The next assay concerns Trypanosoma cruzi. The assay is described as follows: Antiprotozoal activity against intracellular Trypanosoma cruzi amastigotes in rat L6 cells. Format: functional, organism-based.
For assay [5], the system named is Trypanosoma brucei rhodesiense. In words: Antiprotozoal activity against Trypanosoma brucei rhodesiense bloodstream forms. Format: functional, organism-based.
In another assay the test system is Leishmania infantum. In words: Induction of apoptosis in Leishmania infantum promastigotes at 400 uM after 24 hrs by AnnexinV-FITC/propidium iodide based FACS flow cytometry. Format: functional. The procedure, abridged:
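L. infantum promastigotes exposed to 400 μM for 24 h, harvested, washed twice in PBS, resuspended at 1×10^6 cells/ml, stained with annexin V-FITC plus propidium iodide for 15 min at room temperature in the dark. Flow cytometry on at least 10,000 gated cells, read as percent of cells per quadrant. Untreated and H2O2-treated cells serve as controls. Representative of three independent trials.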

With `COc1cc([C@@H]2c3cc4c(cc3[C@H](O)[C@H]3COC(=O)[C@H]23)OCO4)cc(OC)c1OC` [PODOFILOX], 0.02 µM corresponded to half-maximal inhibition with L6 (IC50).

On to `CC[C@@]1(O)C(=O)OCc2c1cc1n(c2=O)Cc2cc3ccccc3nc2-1` [CAMPTOTHECIN], for which the inhibition entry in [1] is “Active”. The inhibition entry in assay [2] is “inactive”. Besides, the half-maximal effective concentration (EC50) in assay [3] is 2 µM. This molecule also showed an IC50 in [4] of 0.62 µM.

For `CCCCCCCCCCCCCCCC(=O)O` [PALMITIC ACID], the IC50 in the assay on L6 was 209 µM.

As for `CCCCCCCCCCCCCCCCOP(=O)([O-])OCC[N+](C)(C)C` [MILTEFOSINE], the IC50 in the assay with Leishmania donovani came to 0.49 µM.

In the case of `O=C(Cn1ccnc1[N+](=O)[O-])NCc1ccccc1` [BENZNIDAZOLE], 1.47 µM corresponded to half-maximal inhibition with Trypanosoma cruzi (IC50).

On to `CCCCCCCCCCCCCCCC#CC(=O)O`, for which the IC50 is 48.1 µM with Trypanosoma cruzi; 20 µM with L6; 64.5 µM in assay [5]; above 100 µM in assay [4]; 11 µM in the assay on Leishmania donovani. A half-maximal response in [3] (EC50) required 51.9 µM. The molecule also showed an Activity with Leishmania infantum of 1.98%.

As for `CCCCCCCCCCCC#CC(=O)O`, the IC50 with Trypanosoma cruzi was 62.4 µM; in the assay with L6 it was 40.9 µM; in assay [5] it was 255 µM; in assay [4], above 100 µM; in the assay with Leishmania donovani, 24.7 µM. For the same molecule, the EC50 in assay [3] is above 100 µM. This molecule also gave an Activity in the assay with Leishmania infantum of 1.75%.

The term IC50 denotes the concentration at which inhibition is half-maximal. The EC50 is the midpoint of the concentration-response curve. Read a high EC50 as lower potency in that assay.
